A selection: hits, their analogues and other compounds. The true share with any hit is near 12%.
Arbovirus inh: antivirals against arbovirus infection, primary screen, cell-based, full library, 10K replicate subset | arbovirus infection cell-based antiviral screen | inhibition, % at 10 µM | AID 1251, 2008 | 200,000 tested, 0.37% active; in the data active means inhibition above about 30%
Wee1 degr inh: Wee1 degradation inhibitors, primary screen, cell-based, HeLa, Wee1K328M-luciferase, luminescence; HeLa Luc-Wee1K328M stability; 100% = proteasome inhibitor MG132 effect; reporter increase, % at 5 µM; 220,000 tested, 1.2% active; AID 1321, 2008;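 active means activation above the mean of all tested compounds plus 3 SD, set per screening run, cut at about 8.8% in these data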;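 further: cells exposed to compound for 20 h before luminescence read; 0% = DMSO alone and 100% = MG132 at 30 µM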
Target sequence (P30291 whole entry K328M): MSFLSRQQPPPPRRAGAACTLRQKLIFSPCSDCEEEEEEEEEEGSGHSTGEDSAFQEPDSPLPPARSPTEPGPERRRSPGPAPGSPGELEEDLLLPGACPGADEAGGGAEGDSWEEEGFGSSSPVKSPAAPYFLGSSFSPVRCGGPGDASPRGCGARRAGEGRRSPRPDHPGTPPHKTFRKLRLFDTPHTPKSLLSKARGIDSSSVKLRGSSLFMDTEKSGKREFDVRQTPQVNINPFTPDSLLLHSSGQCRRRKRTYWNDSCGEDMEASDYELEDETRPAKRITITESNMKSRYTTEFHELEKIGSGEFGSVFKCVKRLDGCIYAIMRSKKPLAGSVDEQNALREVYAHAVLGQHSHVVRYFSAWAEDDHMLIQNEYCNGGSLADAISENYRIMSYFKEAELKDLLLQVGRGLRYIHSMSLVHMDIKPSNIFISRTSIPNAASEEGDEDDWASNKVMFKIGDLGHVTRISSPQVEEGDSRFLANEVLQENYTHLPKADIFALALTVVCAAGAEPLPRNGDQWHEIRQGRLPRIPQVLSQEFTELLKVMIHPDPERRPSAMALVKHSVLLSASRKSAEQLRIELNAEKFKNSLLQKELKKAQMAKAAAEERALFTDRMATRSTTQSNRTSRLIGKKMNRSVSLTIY
PKD1 inh: inhibitors of human PKD1 kinase, biochemical, fluorescence polarization; Serine/threonine-protein kinase D1 (Homo sapiens), Q15139; PKD1 kinase fluorescence polarization assay; inhibition, % (test concentration not listed); 200,000 tested, 0.056% active
CHOP inh: inhibitors of CHOP promoter induction, primary screen, cell-based, unfolded protein response, luciferase reporter; CHO-K1 CHOP-promoter luciferase, tunicamycin-induced, 15-18 h; inhibition, % at 10 µM; 220,000 tested, 3.8% active;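 active means compounds that reduced the stress-induced luciferase reporter signal by more than about 70% of percent inhibition, limit read from the data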;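 further: 0% = tunicamycin plus vehicle and 100% = wells without tunicamycin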
Rad51 HR inh: human RAD51 strand exchange inhibitors, primary screen, biochemical, fluorescence | 200,000 tested, 0.085% active | DNA repair protein RAD51 homolog 1 (Homo sapiens), Q06609 | hRad51 DNA strand exchange, fluorescence dequenching | inhibition, % at 10 µM | AID 1385, 2008;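 active means inhibition above 40% at the single screening dose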;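 further: 0% = DMSO control wells and 100% = blanks with heterologous ssDNA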
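material = hRad51 filaments on single-stranded DNA | reagent = Donor/quencher-labelled 47-bp dsDNA substrate | compound = 10 µM final, single point | schedule = strand-exchange reaction 15 min at room temperature | measured by = fluorescein emission 520 nm, excitation 485 nm | read-out basis = % inhibition versus plate control and blank means | benchmarks = plate controls and plate blanks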
L major viab: Leishmania major promastigote growth inhibition, primary screen. Leishmania major promastigotes, resazurin fluorescence viability. inhibition, % at 10 µM. 200,000 tested, 9% active. AID 1063, 2008;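 further: promastigotes grown with compound for 44 hours at 28 °C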
CHOP confirm: retest of CHOP induction inhibitors, confirmation, cell-based. shares compounds with CHOP inh. CHO-CHOP promoter luciferase reporter, tunicamycin-induced, luminescence. inhibition, % at 10 µM. 2,100 tested, 45% active. AID 504437, 2011;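 active means mean of three repeat readings of reporter signal inhibition above a set limit, cut at about 70% in these data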;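 further: 0% = tunicamycin plus vehicle and 100% = wells lacking tunicamycin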
* = called active by the depositor; i = inactive; . = no result given. Unless noted, no stated cut-off is given here; in the data, active means inhibition above about 50%; inactive means the rest.

SMILES	Arbovirus inh	Wee1 degr inh	PKD1 inh	CHOP inh	Rad51 HR inh	L major viab	CHOP confirm
O=C(N/N=C/c1ccc(F)cc1)c1c(O)c2ccccc2[nH]c1=O	-2	3	-3	101*	-2	4	72*
Cc1cc(F)ccc1NCc1ccc([N+](=O)[O-])cc1	-25	8	-5	-18	5	4	.
COCCn1c(=NC(=O)c2cc3ccccc3oc2=O)sc2cc(S(N)(=O)=O)ccc21	9	-1	-5	101*	0	-8	-21
O=C(N/N=C/C(Br)=C/c1ccccc1)c1cc(-c2ccco2)[nH]n1	-12	-1	-2	103*	.	12	8
CCOC(=O)CSC1=NC(=O)/C(=C\c2ccc(OC(C)=O)cc2)S1	-3	1	28	106*	-2	-1	28
N#Cc1cc2c(=O)n3ccccc3nc2n(-c2ccccc2Cl)c1=O	-5	1	-6	5	-14	17	.
COc1ccc(C)cc1S(=O)(=O)N1CCOCC1	0	-3	-4	-33	-2	-9	.
COc1ccc(OC)c(CCNC(=O)Cn2sc3nc(C)cc(C)c3c2=O)c1	-29	-1	-6	98*	-4	21	-2
OC(CNCC(c1ccc(Cl)cc1Cl)c1c[nH]c2ccccc12)c1ccccc1 (stereo unspecified)	-33	6	6	107*	-3	100*	125*
Cc1cc(Cl)ccc1OCc1n[nH]c(=S)n1C1CCCCC1	3	0	-6	103*	-2	-2	119*
CN1C(=O)CC(C(=O)Nc2ccccc2F)SC1=Nc1ccc2c(c1)OCO2 (stereo unspecified)	-9	-2	5	22	12	4	.
CC(c1ccccc1F)n1cc(C(=O)NCCCc2nc3ccccc3[nH]2)nn1 (stereo unspecified)	1	3	3	97*	18	0	20
NS(=O)(=O)c1ccc(CCNC(=O)/C=C/c2ccc([N+](=O)[O-])cc2)cc1	-9	5	-5	8	-15	9	.
O=C(C1CCN(S(=O)(=O)c2cccc3cccnc23)CC1)N1CCN(C2CCCC2)CC1	3	8	-2	-4	.	-8	.
O=C1CCCCc2sc(Br)c([N+](=O)[O-])c2N1	.	3	.	105*	.	.	19
O=C(NCc1ccccn1)C(=O)Nc1cccc2ccccc12	-3	1	0	9	0	2	.
COc1cc(NC(=O)c2ccco2)c(C(=O)OCC(=O)c2c[nH]c3ccccc23)cc1OC	-19	-2	-2	107*	1	55*	42
O=C(NCc1ccccc1Cl)c1ccc(S(=O)(=O)Nc2cccc(C(F)(F)F)c2)cc1	-16	0	-8	98*	11	61*	110*
CC(C)Oc1ccc(CNC(=O)CC(c2ccccc2)c2cc(Cl)ccc2O)cc1 (stereo unspecified)	-30	-1	-2	98*	-4	38	104*
CN(C)CCOC(=O)NCC12CC3CC(CC(C3)C1)C2	.	-2	.	-4	.	.	.
CC(C)(C)c1ccc(OCC(=O)N/N=C/C2CC=CCC2)cc1 (stereo unspecified)	-3	9	-1	99*	4	-7	99*
CC[n+]1c(/C=C2\Sc3ccccc3N2C)ccc2cccc(C)c21	-35	-4	-12	104*	i	100*	110*
CC(NCCOCCOc1ccccc1)c1ccccc1 (stereo unspecified)	2	-3	-11	17	-3	3	.
O=C(Nc1cc(C(F)(F)F)ccc1N1CCOCC1)c1ccco1	-3	0	-13	68	-27	-4	.
Cc1ccc(NCc2cccnc2)cc1	4	0	2	-2	-10	31	.
SMILES	Arbovirus inh	Wee1 degr inh	PKD1 inh	CHOP inh	Rad51 HR inh	L major viab	CHOP confirm
O=[N+]([O-])c1cc2oc3c(c2c(C=NCc2ccccc2)c1O)CCCC3	7	-1	0	99*	.	11	8
Clc1ccc2c(N/N=C/c3ccccc3Br)ccnc2c1	1	0	3	100*	7	99*	77*
CC(C)(C)c1ccc(COn2ccnc2)cc1	1	1	0	1	3	-5	.
COC(=O)C(C(=O)Nc1ccccc1C)C1CCCCCC1 (stereo unspecified)	-3	3	-7	11	.	9	.
O=C(Nc1ccccc1)c1cccc(S(=O)(=O)N2CCCCC2)c1	-6	-2	-6	-6	8	20	.
CC[C@@H]1CC=C[C@H]2[C@H]1C(=O)N(Cc1ccccc1)[C@H]2c1ccoc1	.	.	.	101*	-4	.	137*
O=S1(=O)C=C(Sc2nnc(-c3ccccc3)o2)c2ccccc21	-47	1	-7	.	.	17	125*
Cc1ccc(C)c(-n2nnnc2Sc2nnnn2-c2ccccc2)c1	-38	-3	2	.	-5	98*	24
c1cc2c3c(cccc3c1)NC1(CCCCCC1)N2	-11	-1	-1	107*	2	13	-4
COc1ccc(/C=N/Nc2nccnc2Cl)c(OC)c1	-5	1	-6	-24	4	-3	.
O=S(=O)(c1ccccc1)c1nc(Nc2cccc(O)c2)sc1Cl	-8	-2	16	26	.	3	.
CC1CCCN(S(=O)(=O)c2ccc(S(=O)(=O)N3CCC4(CC3)OCCO4)cc2)C1 (stereo unspecified)	7	3	-8	1	20	-2	.
COC(=O)/C(=C(/F)SCC(C)=O)C(F)(F)F	11	2	-5	-7	2	0	.
O=[N+]([O-])/C=C/c1cn(Cc2ccc(Cl)cc2)c2ccccc12	-37	-3	-11	100*	6	99*	-25
C=CCOC(=O)C1=C(C)NC(SCC(=O)Nc2nccs2)=C(C#N)C1c1ccc(Cl)cc1 (stereo unspecified)	-17	-2	-14	106*	-2	38	132*
CC(=O)Nc1ccc(C(=O)N/C(=C\c2ccccc2)C(=O)Nc2cccc(C(=O)O)c2)cc1	.	-1	.	10	21	.	.
Cn1cnc([N+](=O)[O-])c1S(=O)(=O)c1cccc(Cl)c1	-27	-3	-4	109*	.	65*	110*

Compound activity as filed in PubChem BioAssay.
